Screening data from PubChem BioAssay.
Xi reactivation = activators of inactive X chromosome reactivation, primary screen, imaging, XiGFP fibroblasts, GFP high-content imaging, set 2. XiGFP mouse fibroblasts, % GFP-positive cells imaging, 3 d; cells co-treated with 5-aza-dC sensitizer; scaled so ellipticine positive control = 100%. activation, % at 7.58 µM. 0.055% of 360,000 active;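 active means mean normalized replicate activation at least 10% and every replicate at or above 10%; inconclusive means only one of the two criteria met; inactive means mean below 10% and not all replicates reach 10%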;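 further: 0% = median of on-plate neutral control wells and 100% = ellipticine 6 µM median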
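Material: XiGFP fibroblasts, SV40-immortalized. Buffer or medium: DMEM plus 5-aza-dC sensitizer. Compound: single concentration per compound, delivered by pin transfer. Times: 3 days compound exposure. Controls: ellipticine 6 µM.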
FN deposit inh = inhibitors of fibronectin matrix deposition, primary screen, AH1F cells, Alexa488-fibronectin fluorescence, plate reader; AH1F fibroblasts, overnight; inhibition, % at 12.6 µM; 0.086% of 350,000 active; AID 743247, 2014;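 active means mean inhibition across replicates of 30% or more, regardless of how many single replicates reach that level; inconclusive means mean under 30% yet at least half of replicates reach 30%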;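 further: positive control wells lacked labelled fibronectin entirely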
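Assay system: AH1F fibroblast monolayer, labelled fibronectin deposition. Amount: 10000 cells per well. Also added: labelled fibronectin 24 nM. Compound: single-point pinned compound. Incubation: cell attachment 1 h, compound and FN exposure overnight. Detection: fluorescence after three HBSS washes, excitation 485 nm, emission 525 nm. Read-out: inhibition of fibronectin deposition signal.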
LGR2 inh = inhibitors of bursicon-induced LGR2 CRE-luciferase signal, primary screen, cell-based, HEK293, CRE-luciferase reporter, bursicon stimulation; bursicon-stimulated, 4 h; 0.35% of 380,000 active; inhibition, % at 9.99 µM; Drosophila bursicon receptor LGR2 (rickets);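 active means drop in luminescence signal, shown as inhibition above about 50% in the replicate tests, limit read from the data, passing the limit was not always enough; inconclusive means probably only some replicates passing the limit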;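 further: agonist challenge used bursicon conditioned medium at about half maximal strength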
EWS-Fli inh = EWS/Fli-driven NR0B1 reporter inhibitors, primary screen, A673 cells, NR0B1 luciferase, luminescence, MLPCN library | AID 651661, 2012 | inhibition, % at 12.6 µM | 0.67% of 350,000 active | viability-normalised;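 active means mean inhibition of at least 50% after viability correction, with every replicate also passing that limit; inconclusive means mean reaches 50% but only one of two replicates passes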;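 further: firefly luciferase signal divided by Alamar Blue viability fluorescence both relative to DMSO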
TROY NFkB inh = inhibitors of TROY-driven NF-kB signaling, primary screen, Q293 LMP1-TROYcd cells, NF-kB luciferase, uHTS | inhibition, % at 10 µM | Q293 LMP1-TROYcd NF-kB luciferase reporter, 4 h | 0.98% of 360,000 active;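 active means compounds whose plate-normalised and pattern-corrected inhibition of the luciferase reporter signal at the single screening dose is 50% or more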
TWEAK Fn14 block = inhibitors of TWEAK-Fn14 signaling, primary screen, luciferase reporter cells, uHTS; inhibition, % at 10 µM; 2% of 360,000 active; TWEAK-stimulated Fn14 reporter cells, luciferase luminescence, 8 h; in the data active means inhibition above about 50%
* marks the source's active call; other numbers are inactive results; ? = inconclusive; / = no result given. Rows were chosen to be rich in hits. Some 2.3% of all compounds tested hit in one or more screens of this group.

SMILES	Xi reactivation	FN deposit inh	LGR2 inh	EWS-Fli inh	TROY NFkB inh	TWEAK Fn14 block
Cc1ccc(-c2noc(-c3cccs3)n2)cc1	/	/	70*	-9	-22	22
COc1cc(/C=C/c2nc3ccccc3c(=O)[nH]2)cc(Cl)c1O	0	1	-2	4	-34	-27
CC(=O)NCCc1ccc(C(=O)COC(=O)c2cccs2)cc1	0	4	/	-30	48	61*
Cc1cc(C)c(S(=O)(=O)/N=C2/C=C(Sc3ncn[nH]3)C(=O)c3ccccc32)cc1C	6	39*	6	/	59*	94*
O=C(c1ccccc1)c1cnc(-c2ccc(Cl)cc2)s1	/	-7	/	/	15	62*
CO[C@@H]1CN(C)C(=O)c2cc(NS(=O)(=O)c3ccccc3)ccc2OC[C@@H](C)N(Cc2nccs2)C[C@H]1C	0	-9	-18	12	/	/
Cc1nn(-c2ccccc2)c(Cl)c1/C=N/NC(=O)c1cccc(S(=O)(=O)N2CCCC2)c1	0	-4	-5	3	7	62*
C[C@H](CO)N1C[C@H](C)[C@H](CN(C)C(=O)Nc2ccc(F)cc2)OCCCC[C@H](C)Oc2ccc(NC(=O)CCCN(C)C)cc2C1=O	0	/	7	0	/	/
CCCCCCCCCc1nc2sc3c(c2c(=O)n1NC(=O)c1ccccc1[N+](=O)[O-])CC(C)(C)OC3	0	-3	3	-4	58*	49
Cc1cccc(N2CCN(C(=O)C3CCN(c4ncnc5c4nc4n5CCCCC4)CC3)CC2C)c1 (stereo unspecified)	0	-1	5	/	52*	51*
C[C@H](CO)N1C[C@H](C)[C@@H](CN(C)Cc2ccc(F)cc2)OCc2ccccc2-c2c(n(C)c3ccccc23)C1=O	0	-4	/	/	/	/
CCCCNC(=S)NNc1c(Cl)cc(Cl)cc1Cl	0	8	-3	0	-4	6
O=C(/C=C/c1cccs1)Nc1cccc(NC(=O)/C=C/c2cccs2)n1	0	10	43	-4	26	73*
O=C(Nc1ccc2nc3n(c(=O)c2c1)CCCCC3)c1cc([N+](=O)[O-])ccc1F	1	7	?	/	85*	97*
COc1ccccc1-c1cc(C(F)(F)F)nc(S(=O)(=O)CCCC(=O)Nc2cccnc2Cl)n1	0	-7	/	20	62*	82*
CCOC(=O)Cc1nnc(NC(=O)C(CC)Sc2nc(C)cc(C)n2)s1 (stereo unspecified)	0	-3	20	5	-4	-32
COc1ccc(C(=O)Nc2nnc(SCC(=O)NC3CC3)s2)cc1	/	-11	?	20	7	54*
C/C=C/c1cnc2c(c1)C(=O)N([C@H](C)CO)C[C@H](C)[C@@H](CN(C)C(=O)C1CCOCC1)O2	0	/	-1	-8	/	/
CC(=O)Oc1c(I)cc(I)cc1C(=O)Nc1ccc(Cl)cc1	0	0	46	/	52*	52*
Cc1ccc(S(=O)(=O)N2C[C@H](O)COC[C@@H]3O[C@@H](CC(=O)NCCN4CCCCC4)CC[C@H]32)cc1	0	-7	-10	-1	/	/
Cc1ccsc1C(=O)OCC(=O)NC1CCCC1	0	-1	-13	-78	-12	-1
Cc1cc(C2=NNC(=NC3CCCCC3)SC2)c(C)n1-c1c(C)n(C)n(-c2ccccc2)c1=O	0	2	/	8	4	-13
C/C(=N\Nc1ccc(C(=O)O)cc1)c1ccc(Br)cc1	0	-5	-24	49	14	66*
CC1=[N+](C)c2c(ccc3cccnc23)C1(C)C	?	-45	?	20	45	78*
FC(F)(F)c1cc(-c2ccccc2)nc(N2CCCCC2)n1	/	/	9	/	-4	22
SMILES	Xi reactivation	FN deposit inh	LGR2 inh	EWS-Fli inh	TROY NFkB inh	TWEAK Fn14 block
O=C(O)CCCN1C(=O)/C(=C\c2ccccc2OCc2ccccc2)SC1=S	0	0	11	-4	56*	-6
C[C@H](NS(=O)(=O)c1ccc(Cl)cc1)C(=O)OCC(=O)NC(=O)Nc1ccc2c(c1)OCCO2	0	-6	-22	/	2	64*
CCOC(=O)N1CCN(S(=O)(=O)c2ccc(Cl)cc2)CC1	0	8	21	4	0	14
CC(C)n1cnc2c(Nc3cccc(Cl)c3)nc(NCCCO)nc21	0	-7	-13	-14	30	38
CCC(=O)N[C@@H]1C=C[C@H](CC(=O)NCCN2CCCCC2)O[C@@H]1CO	0	-6	-5	-44	/	/
CC(=O)N[C@H]1C[C@@H]2O[C@@H](CO)CC[C@@H]2O[C@@H]1CCc1ccc(-c2ccc(F)cc2)cc1	/	/	/	2	/	/
c1ccc(COc2cccc(-c3cc4nc(NCCCn5ccnc5)ccn4n3)c2)cc1	0	15	80*	10	38	12
C[C@@H]1CN([C@H](C)CO)C(=O)c2cc(-c3ccc(F)cc3)cnc2O[C@@H]1CN(C)C(=O)NC1CCCC1	-1	-2	30	1	/	/
COC(=O)c1cc(NC(=O)Nc2cccc(Cl)c2)ccc1Cl	/	/	7	-9	37	78*
O=C(NC1CCCCCCC1)c1cc(COc2ccc3ncccc3c2)on1	0	11	/	17	31	52*
CN1CCN(CC(=O)N2N=C(c3cccs3)CC2c2ccco2)CC1 (stereo unspecified)	0	1	-3	6	2	14
Cc1cccc(NC(=O)c2ccc3c(=O)n4c(nc3c2)CCCCC4)n1	0	-13	17	9	40	57*
CCN(CC)S(=O)(=O)c1ccc(Cl)c(NC(=O)COC(=O)c2cc(-c3ccccc3Cl)nc3ccccc23)c1	0	-3	13	22	95*	110*
CS(=O)(=O)Nc1ccc2c(c1)[C@H]1C[C@H](CC(=O)NCC3CC3)O[C@@H](CO)[C@H]1O2	0	/	-7	-6	/	/
COc1cccc(Nc2nc(N)c([N+](=O)[O-])c(NCc3ccccc3)n2)c1	0	6	-8	-8	-5	51*
Cc1cc(-c2ccc(F)cc2)n2ncc(-c3ccccc3)c2n1	0	/	27	-53	79*	86*
Cc1ccc2c(c1)[C@H]1[C@H](CO2)[C@H](c2ccccc2)[C@]2(C)C(=O)Nc3cc(F)ccc3C(=O)N12	0	-1	2	61*	18	19
